The source of these data is ChEMBL document CHEMBL2057149 (J Med Chem, 2012).

For orientation: Kd means a measure of binding affinity in units of concentration. Low readings indicate a tighter complex, high ones a looser complex. In general, Ki refers to the equilibrium dissociation constant of an inhibitor or competing ligand from its target. By IC50 is commonly meant the midpoint of a concentration-inhibition curve. For orientation: inhibition means the share of the control response that was lost under treatment.

In data set [1] the target is Fibroblast growth factor 1 (Homo sapiens, UniProt P05230). As to the kind of experiment: Binding affinity to FGF-1 by surface plasmon resonance assay. The gist of the method: (§1)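 Solution-affinity SPR on heparin-coated CM4 chips. FGF-1 measured in HBS-EP (10 mM HEPES pH 7.4, 150 mM NaCl, 3.0 mM EDTA, 0.005% polysorbate 20); FGF-2 measured in HBS-EP with 300 mM NaCl. Kd is the average of at least duplicate measurements ± SD.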
Background: SPR reads the build-up and loss of mass on a sensor chip optically.

Data set [2] concerns the target Fibroblast growth factor 2 (Homo sapiens, UniProt P09038). The experiment in a line: Binding affinity to FGF-2 by surface plasmon resonance assay. A digest of the protocol:
as §1

For another data set, the target named is T1, Heparanase (Homo sapiens, UniProt Q9Y251).
T1 sequence (Q9Y251 whole entry): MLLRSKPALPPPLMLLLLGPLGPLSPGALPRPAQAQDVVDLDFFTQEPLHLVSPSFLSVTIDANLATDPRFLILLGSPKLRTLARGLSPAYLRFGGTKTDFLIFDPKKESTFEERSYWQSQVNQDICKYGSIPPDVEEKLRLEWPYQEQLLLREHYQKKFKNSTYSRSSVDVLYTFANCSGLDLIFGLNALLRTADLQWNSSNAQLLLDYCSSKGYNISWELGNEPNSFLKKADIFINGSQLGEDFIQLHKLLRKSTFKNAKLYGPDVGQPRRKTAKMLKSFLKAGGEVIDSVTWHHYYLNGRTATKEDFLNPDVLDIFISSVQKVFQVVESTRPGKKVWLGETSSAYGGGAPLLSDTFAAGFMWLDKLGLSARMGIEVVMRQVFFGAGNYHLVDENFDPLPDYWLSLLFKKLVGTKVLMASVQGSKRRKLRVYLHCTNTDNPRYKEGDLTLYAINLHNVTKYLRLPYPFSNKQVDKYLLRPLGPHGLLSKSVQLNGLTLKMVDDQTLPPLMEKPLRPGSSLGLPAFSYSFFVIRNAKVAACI
As to the kind of experiment: Inhibition of human recombinant heparanase after 2 to 24 hrs by WST1 dye based fondaparinux assay. (Formazan colour is commonly taken as a measure of viable cells.)

Data set [3] concerns HUVEC. As to the kind of experiment: Antiangiogenic activity in FGF1-stimulated HUVEC cells after 72 hrs by CellTiter assay. The following applies: Homo sapiens. The data set is classed as functional, cell-based.
Data set [4] deals with HUVEC. The experiment in a line: Antiangiogenic activity in FGF2-stimulated HUVEC cells after 72 hrs by CellTiter assay. The data set is classed as functional, cell-based. Particulars: Homo sapiens.
Data set [5] deals with HUVEC. The experiment in a line: Antiangiogenic activity in VEGF-stimulated HUVEC cells after 72 hrs by CellTiter assay. Particulars: Homo sapiens. The data set is classed as functional, cell-based.
Data set [6] concerns HMVEC. As to the kind of experiment: Antiangiogenic activity in FGF1-stimulated HMVEC cells after 72 hrs by CellTiter assay. The data set is classed as functional, cell-based. The following applies: Homo sapiens.
For data set [7], the system named is HMVEC. The experiment in a line: Antiangiogenic activity in FGF2-stimulated HMVEC cells after 72 hrs by CellTiter assay. The data set is classed as functional, cell-based. Particulars: Homo sapiens.
Data set [8] concerns HMVEC. The experiment in a line: Antiangiogenic activity in VEGF-stimulated HMVEC cells after 72 hrs by CellTiter assay. The data set is classed as functional, cell-based. The following applies: Homo sapiens.
Data set [9] relates to HUVEC. The experiment in a line: Antiangiogenic activity in HUVEC cells assessed as inhibition of tube formation at 10 uM after 18 hrs by matrigel assay. Particulars: Homo sapiens. The data set is classed as functional. A digest of the protocol: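 HUVECs (passage 4 or 5, 70–80% confluent) suspended at 4 × 10⁵/mL in EGM2 with all supplements except heparin, mixed 1:1 with compound (final 10, 50 or 100 μM) in triplicate. Plated on growth factor-reduced Matrigel for 18 h. Branching nodes joining ≥3 tubules counted manually by phase-contrast microscopy. Reported as % inhibition versus untreated cells.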

The subject of data set [10] is Plasma. As to the kind of experiment: Anticoagulant activity in pooled human plasma assessed as activated partial thromboplastin time at 0.1 mg/ml. The data set is classed as ADME, cell-free. The gist of the method:
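APTT of pooled normal human plasma measured with compound at 0–100 μg/mL in PBS on a ball coagulameter, using unfractionated heparin as the reference. Normal range 26–36 s; coefficient of variation 2% at 36 s and 5–7% at 90 s or above. Values are the mean of two determinations.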

Data set [11] has as its system Plasma. The experiment in a line: Anticoagulant activity in pooled human plasma assessed as prolongation of the recalcification time at 0.1 mg/ml by Heptest assay. The data set is classed as ADME, cell-free. A digest of the protocol:
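Heptest clotting time in pooled normal human plasma; normal range 13–20 s. Values are the mean of two determinations.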

In data set [12] the target is Vascular endothelial growth factor A (Homo sapiens) (UniProt P15692). As to the kind of experiment: Binding affinity to VEGF by surface plasmon resonance assay.

SMILES strings stand for the structures. Calls of active or inactive are those of the source. The calls are words filed in the database; no cut-off is given here.

Fibroblast growth factor 1, sequence (P05230 whole entry): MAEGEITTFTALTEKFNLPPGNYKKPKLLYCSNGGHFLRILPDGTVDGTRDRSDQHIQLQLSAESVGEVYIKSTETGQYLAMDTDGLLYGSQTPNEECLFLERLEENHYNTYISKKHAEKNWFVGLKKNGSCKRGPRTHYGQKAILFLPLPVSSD
Fibroblast growth factor 2, sequence (P09038 143-288 limits assumed): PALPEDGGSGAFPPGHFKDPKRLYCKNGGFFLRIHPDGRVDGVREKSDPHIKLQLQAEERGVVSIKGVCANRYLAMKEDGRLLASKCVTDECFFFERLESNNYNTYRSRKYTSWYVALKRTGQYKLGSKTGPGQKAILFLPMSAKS

With `CCCCCCCCCCCCCCCCCC(=O)NCCCO[C@H]1O[C@H](COS(=O)(=O)[O-])[C@@H](OS(=O)(=O)[O-])[C@H](OS(=O)(=O)[O-])[C@@H]1O[C@H]1O[C@H](COS(=O)(=O)[O-])[C@@H](OS(=O)(=O)[O-])[C@H](O[C@H]2O[C@H](COS(=O)(=O)[O-])[C@@H](OS(=O)(=O)[O-])[C@H](O[C@H]3O[C@H](COS(=O)(=O)[O-])[C@@H](OS(=O)(=O)[O-])[C@H](OS(=O)(=O)[O-])[C@@H]3OS(=O)(=O)[O-])[C@@H]2OS(=O)(=O)[O-])[C@@H]1OS(=O)(=O)[O-].[Na+].[Na+].[Na+].[Na+].[Na+].[Na+].[Na+].[Na+].[Na+].[Na+].[Na+].[Na+].[Na+]`, the equilibrium dissociation constant (Kd) in [1] amounted to 0.00044 µM; in [2], 0.108 µM; in data set [12] it was 0.04 µM. Also, the Ki on Heparanase was determined as 0.006 µM. For the same compound, the values for the IC50 in the data set with HUVEC [3], in the data set on HUVEC [4] and in the data set on HUVEC [5] were 1.54 µM, 0.7 µM and 0.6 µM, respectively. Further, the outcome in the data set with HMVEC [6], in the data set with HMVEC [7] and with HMVEC [8] was Active. The inhibition at 10 µM in the data set with HUVEC [9] is over 80%. For the same compound, the APTT in the data set with Plasma [10] was 68.1 s. Moreover, the Time with Plasma [11] is 24.5 s.
As for `CCCCCCCCCCCCCCCCCC(=O)NCCCO[C@@H]1O[C@H](COS(=O)(=O)[O-])[C@@H](O[C@H]2O[C@H](COS(=O)(=O)[O-])[C@@H](O[C@H]3O[C@H](COS(=O)(=O)[O-])[C@@H](O[C@H]4O[C@H](COS(=O)(=O)[O-])[C@@H](OS(=O)(=O)[O-])[C@H](OS(=O)(=O)[O-])[C@H]4OS(=O)(=O)[O-])[C@H](OS(=O)(=O)[O-])[C@H]3OS(=O)(=O)[O-])[C@H](OS(=O)(=O)[O-])[C@H]2OS(=O)(=O)[O-])[C@H](OS(=O)(=O)[O-])[C@H]1OS(=O)(=O)[O-].[Na+].[Na+].[Na+].[Na+].[Na+].[Na+].[Na+].[Na+].[Na+].[Na+].[Na+].[Na+].[Na+]`, the 50% inhibitory concentration (IC50) in the data set with HUVEC [4] was determined as 0.8 µM. Also, the outcome with HMVEC [6], in the data set with HMVEC [7] and in the data set with HMVEC [8] was Active. The inhibition at 10 µM in the data set on HUVEC [9] was over 80%. Moreover, the APTT in the data set on Plasma [10] is recorded as 65.8 s. Further, in the data set on Plasma [11], the Time amounted to 32.2 s. Binding in data set [12] was characterised by a dissociation constant (Kd) of 0.014 µM.
As for `CC(C)CCC[C@@H](C)[C@H]1CC[C@H]2[C@@H]3CC[C@H]4C[C@@H](O[C@@H]5O[C@H](COS(=O)(=O)[O-])[C@@H](O[C@H]6O[C@H](COS(=O)(=O)[O-])[C@@H](O[C@H]7O[C@H](COS(=O)(=O)[O-])[C@@H](OS(=O)(=O)[O-])[C@H](OS(=O)(=O)[O-])[C@H]7OS(=O)(=O)[O-])[C@H](OS(=O)(=O)[O-])[C@H]6OS(=O)(=O)[O-])[C@H](OS(=O)(=O)[O-])[C@H]5OS(=O)(=O)[O-])CC[C@]4(C)[C@H]3CC[C@]12C.[Na+].[Na+].[Na+].[Na+].[Na+].[Na+].[Na+].[Na+].[Na+].[Na+]`, the equilibrium dissociation constant (Kd) in data set [1] worked out at 0.0248 µM; in data set [2], 0.547 µM; in data set [12], 0.19 µM. The inhibition constant Ki on Heparanase was found to be 0.0091 µM. Moreover, the figures for the IC50 in the data set on HUVEC [3], with HUVEC [4] and with HUVEC [5] were 2.5 µM, 2.3 µM and 1.6 µM, respectively. For the same compound, the outcome in the data set on HMVEC [6], in the data set with HMVEC [7] and with HMVEC [8] was Active. Moreover, the APTT with Plasma [10] came out at 51.6 s. In addition, the Time with Plasma [11] was 29.2 s.
